{"source": "ChEMBL document CHEMBL4334471", "about": "“Discovery of 1,8-disubstituted-[1,2,3]triazolo[4,5-c]quinoline derivatives as a new class of Hippo signaling pathway inhibitors” (Bioorg Med Chem Lett, 2019)", "key": {"[1]": {"target": "Transcriptional coactivator YAP1 (Homo sapiens) (UniProt P46937)", "sequence (P46937 whole entry)": "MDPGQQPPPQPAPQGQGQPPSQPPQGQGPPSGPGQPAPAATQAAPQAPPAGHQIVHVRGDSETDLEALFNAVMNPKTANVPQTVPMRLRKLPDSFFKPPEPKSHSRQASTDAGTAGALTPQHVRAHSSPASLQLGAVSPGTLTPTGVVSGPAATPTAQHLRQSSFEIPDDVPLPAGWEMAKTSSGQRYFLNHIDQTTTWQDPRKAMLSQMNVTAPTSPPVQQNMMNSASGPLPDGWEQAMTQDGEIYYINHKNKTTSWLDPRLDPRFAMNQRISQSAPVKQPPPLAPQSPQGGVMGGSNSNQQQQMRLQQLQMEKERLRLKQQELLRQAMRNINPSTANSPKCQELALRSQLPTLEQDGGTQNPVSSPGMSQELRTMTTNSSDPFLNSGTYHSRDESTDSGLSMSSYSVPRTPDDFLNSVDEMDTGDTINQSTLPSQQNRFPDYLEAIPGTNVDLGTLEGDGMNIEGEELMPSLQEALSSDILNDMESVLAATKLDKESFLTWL", "test": "Induction of YAP nuclear translocation in human A549 cells at 10 uM incubated for 8 hrs by immunofluorescence based confocal microscopy", "type": "cell-based", "procedure,_shortened": "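A549-CTGF reporter cells were treated for 8 h at 10 µM, with 0.1% DMSO as vehicle control. Cells were then fixed, permeabilized and probed with anti-YAP antibody. DAPI stained the nuclei, and YAP localization was imaged by immunofluorescence.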"}, "[2]": {"species": "Homo sapiens", "test": "Inhibition of recombinant human A-Raf Y301D/ Y302D mutant (273 to end residues) assessed as residual activity at 10 uM using myelin basic protein as substrate incubated for 40 mins in presence of [gamma-33ATP] by scintillation counting based radiometry assay relative to control"}, "[3]": {"tested_on": "Serine/threonine-protein kinase B-raf (Homo sapiens), P15056 [V600E]", "test": "Inhibition of recombinant full length human B-Raf V599E mutant (416 to end residues) assessed as residual activity at 10 uM using myelin basic protein as substrate incubated for 40 mins in presence of [gamma-33ATP] by scintillation counting based radiometry assay relative to control"}, "[4]": {"target": "Death-associated protein kinase 2 (Homo sapiens) (UniProt Q9UIK4)", "sequence (Q9UIK4 whole entry, looked up)": "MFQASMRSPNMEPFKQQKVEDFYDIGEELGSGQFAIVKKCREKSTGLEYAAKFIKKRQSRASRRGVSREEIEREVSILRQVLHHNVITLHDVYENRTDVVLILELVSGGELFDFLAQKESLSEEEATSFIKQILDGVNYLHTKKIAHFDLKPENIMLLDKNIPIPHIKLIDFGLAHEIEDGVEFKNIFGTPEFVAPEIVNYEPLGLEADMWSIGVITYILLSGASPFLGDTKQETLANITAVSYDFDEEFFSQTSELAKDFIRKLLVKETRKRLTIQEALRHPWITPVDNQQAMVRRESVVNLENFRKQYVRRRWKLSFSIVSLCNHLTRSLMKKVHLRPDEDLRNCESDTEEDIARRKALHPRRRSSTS", "test": "Inhibition of recombinant full length human DAPK2 assessed as residual activity at 10 uM Calmodulin as substrate incubated 40 mins in presence of [gamma-33ATP] by scintillation counting based radiometry assay relative to control"}, "[5]": {"target": "Fibroblast growth factor receptor 1 (Homo sapiens) (UniProt P11362)", "sequence (P11362 22-822 limits assumed)": "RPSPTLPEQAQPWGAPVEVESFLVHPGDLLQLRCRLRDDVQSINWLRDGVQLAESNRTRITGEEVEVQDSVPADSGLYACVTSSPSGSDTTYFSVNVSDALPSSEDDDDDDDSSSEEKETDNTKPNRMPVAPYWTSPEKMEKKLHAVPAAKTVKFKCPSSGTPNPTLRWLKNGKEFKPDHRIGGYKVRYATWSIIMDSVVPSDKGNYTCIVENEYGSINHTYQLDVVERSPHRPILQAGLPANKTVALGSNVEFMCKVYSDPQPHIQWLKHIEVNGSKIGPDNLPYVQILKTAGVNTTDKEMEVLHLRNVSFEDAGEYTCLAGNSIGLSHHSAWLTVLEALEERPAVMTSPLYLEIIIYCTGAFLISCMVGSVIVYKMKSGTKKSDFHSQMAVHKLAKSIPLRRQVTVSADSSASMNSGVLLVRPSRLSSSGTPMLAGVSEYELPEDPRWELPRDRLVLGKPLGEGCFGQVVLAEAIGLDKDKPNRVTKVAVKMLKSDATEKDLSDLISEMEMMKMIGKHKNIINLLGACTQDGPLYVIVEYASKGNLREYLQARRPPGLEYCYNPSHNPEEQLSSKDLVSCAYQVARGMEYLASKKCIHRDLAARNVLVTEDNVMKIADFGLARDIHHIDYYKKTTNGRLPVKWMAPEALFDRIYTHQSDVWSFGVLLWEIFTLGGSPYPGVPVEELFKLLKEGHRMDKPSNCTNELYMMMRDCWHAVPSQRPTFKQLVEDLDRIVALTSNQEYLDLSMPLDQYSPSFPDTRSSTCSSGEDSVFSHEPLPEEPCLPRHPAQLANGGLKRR", "test": "Inhibition of recombinant human FGFR1 (456 to 765 residues) assessed as residual activity at 10 uM using KKKSPGEYVNIEF as substrate at 40 mins in presence of [gamma-33ATP] by scintillation counting based radiometry assay relative to control"}, "[6]": {"target": "Eukaryotic translation initiation factor 2-alpha kinase 1 (Homo sapiens) (UniProt Q9BQI3)", "test": "Inhibition of human HRI (140 to end residues) assessed as residual activity at 10 uM using RSRSRSRSRSRSR as substrate after 120 mins by [gamma-33ATP] radiometric assay relative to control"}, "[7]": {"target": "Serine/threonine-protein kinase 10 (Homo sapiens) (UniProt O94804)", "test": "Inhibition of recombinant human LOK (1 to 348 residues) assessed as residual activity at 10 uM using RLGRDKYKTLRQI as substrate after 40 mins in presence of [gamma-33ATP] by scintillation counting based radiometry assay relative to control"}, "[8]": {"target": "MAP kinase-activated protein kinase 3 (Homo sapiens) (UniProt Q16644)", "test": "Inhibition of recombinant human MAPKAPK3 (2 to end residues) assessed as residual activity at 10 uM using KKLNRTLSVA as substrate incubated for 40 mins in presence of [gamma-33ATP by scintillation counting based radiometry assay relative to control"}, "[9]": {"target": "MAP/microtubule affinity-regulating kinase 3 (Homo sapiens) (UniProt P27448)", "sequence (P27448 whole entry, looked up)": "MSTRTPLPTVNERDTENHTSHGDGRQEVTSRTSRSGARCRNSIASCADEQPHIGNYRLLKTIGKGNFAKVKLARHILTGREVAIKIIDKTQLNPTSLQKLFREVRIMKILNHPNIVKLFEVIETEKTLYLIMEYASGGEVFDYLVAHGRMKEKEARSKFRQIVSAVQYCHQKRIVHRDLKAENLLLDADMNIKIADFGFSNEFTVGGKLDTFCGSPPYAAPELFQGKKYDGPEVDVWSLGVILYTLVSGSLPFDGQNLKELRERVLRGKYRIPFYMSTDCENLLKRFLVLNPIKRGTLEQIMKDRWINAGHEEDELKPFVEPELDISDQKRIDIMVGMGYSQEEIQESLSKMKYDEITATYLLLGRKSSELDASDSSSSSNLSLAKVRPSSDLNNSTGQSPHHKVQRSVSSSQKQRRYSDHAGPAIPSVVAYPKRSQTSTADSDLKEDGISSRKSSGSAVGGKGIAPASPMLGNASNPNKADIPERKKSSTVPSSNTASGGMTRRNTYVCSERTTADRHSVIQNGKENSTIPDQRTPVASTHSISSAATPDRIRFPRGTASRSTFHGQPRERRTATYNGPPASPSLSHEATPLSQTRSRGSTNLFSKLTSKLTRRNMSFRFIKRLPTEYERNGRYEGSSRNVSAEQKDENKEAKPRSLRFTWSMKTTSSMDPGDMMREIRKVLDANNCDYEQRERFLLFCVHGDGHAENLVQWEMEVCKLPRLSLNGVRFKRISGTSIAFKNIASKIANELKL", "test": "Inhibition of recombinant full length human MARK3 assessed as residual activity at 10 uM using KKKVSRSGLYRSPSMPENLNRPR as substrate incubated for 40 mins in presence of [gamma-33ATP by scintillation counting based radiometry assay relative to control"}, "[10]": {"target": "Dual specificity mitogen-activated protein kinase kinase 6 (Homo sapiens) (UniProt P52564)", "test": "Inhibition of recombinant human MKK6 assessed as residual activity at 10 uM by scintillation counting based radiometry assay relative to control"}, "[11]": {"target": "Serine/threonine-protein kinase MRCK gamma (Homo sapiens) (UniProt Q6DT37)", "sequence (Q6DT37 whole entry)": "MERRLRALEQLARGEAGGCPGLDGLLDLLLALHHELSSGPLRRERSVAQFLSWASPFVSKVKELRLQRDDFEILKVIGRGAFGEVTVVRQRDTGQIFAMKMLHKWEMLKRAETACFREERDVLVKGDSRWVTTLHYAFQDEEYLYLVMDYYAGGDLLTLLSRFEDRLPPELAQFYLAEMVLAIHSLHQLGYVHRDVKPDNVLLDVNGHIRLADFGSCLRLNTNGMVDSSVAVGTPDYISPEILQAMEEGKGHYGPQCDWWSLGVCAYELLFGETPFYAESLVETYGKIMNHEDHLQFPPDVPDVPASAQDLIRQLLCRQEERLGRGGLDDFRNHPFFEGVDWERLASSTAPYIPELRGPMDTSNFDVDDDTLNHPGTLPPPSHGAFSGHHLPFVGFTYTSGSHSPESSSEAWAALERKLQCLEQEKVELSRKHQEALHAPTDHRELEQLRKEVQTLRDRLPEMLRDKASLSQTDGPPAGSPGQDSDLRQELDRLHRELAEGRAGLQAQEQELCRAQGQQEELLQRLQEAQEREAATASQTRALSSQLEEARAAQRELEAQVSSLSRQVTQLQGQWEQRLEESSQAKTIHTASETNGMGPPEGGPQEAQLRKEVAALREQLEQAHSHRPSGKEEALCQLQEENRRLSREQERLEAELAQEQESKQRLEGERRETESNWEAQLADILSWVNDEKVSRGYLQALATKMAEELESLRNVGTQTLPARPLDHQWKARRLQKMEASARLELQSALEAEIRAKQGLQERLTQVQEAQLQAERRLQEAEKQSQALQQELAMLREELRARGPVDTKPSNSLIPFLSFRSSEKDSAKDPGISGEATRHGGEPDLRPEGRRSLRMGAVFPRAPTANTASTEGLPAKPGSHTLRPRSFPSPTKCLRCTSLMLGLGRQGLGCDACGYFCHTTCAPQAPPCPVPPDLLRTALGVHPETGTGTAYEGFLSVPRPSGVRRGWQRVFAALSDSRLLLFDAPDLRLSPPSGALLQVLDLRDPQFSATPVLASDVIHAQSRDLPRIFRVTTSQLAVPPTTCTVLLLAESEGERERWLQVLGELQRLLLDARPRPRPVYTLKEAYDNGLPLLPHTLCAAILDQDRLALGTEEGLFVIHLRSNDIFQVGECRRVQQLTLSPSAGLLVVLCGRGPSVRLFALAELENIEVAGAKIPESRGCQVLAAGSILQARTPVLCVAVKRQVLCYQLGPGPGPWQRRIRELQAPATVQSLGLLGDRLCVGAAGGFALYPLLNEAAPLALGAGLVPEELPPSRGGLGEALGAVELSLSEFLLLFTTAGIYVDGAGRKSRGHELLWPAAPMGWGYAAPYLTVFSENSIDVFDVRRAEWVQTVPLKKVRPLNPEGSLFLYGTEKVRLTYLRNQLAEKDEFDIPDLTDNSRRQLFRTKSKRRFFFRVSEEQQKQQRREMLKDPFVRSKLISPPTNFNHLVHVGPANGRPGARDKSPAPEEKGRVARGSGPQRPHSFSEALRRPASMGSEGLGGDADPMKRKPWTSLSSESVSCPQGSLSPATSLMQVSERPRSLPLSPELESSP", "test": "Inhibition of recombinant human MRCKgamma assessed as residual activity at 10 uM using KKRNRTLTV as substrate incubated for 40 mins in presence of [gamma-33ATP by scintillation counting based radiometry assay relative to control"}, "[12]": {"target": "FKBP12A/mTOR (Homo sapiens) (UniProt P62942+P42345)", "test": "Inhibition of recombinant full length human mTOR/FKBP12 assessed as residual activity at 10 uM measured after 40 mins in presence of [gamma33P]ATP by scintillation counting based radiometry assay relative to control", "type": "protein-complex assay"}, "[13]": {"target": "Serine/threonine-protein kinase pim-3 (Homo sapiens) (UniProt Q86V86)", "test": "Inhibition of recombinant human Pim3 (2 to end residues) assessed as residual activity at 10 uM using RSRHSSYPAG as substrate incubated for 40 mins in presence of [gamma33P]ATP by scintillation counting based radiometry assay relative to control"}, "[14]": {"target": "Ribosomal protein S6 kinase alpha-6 (Homo sapiens) (UniProt Q9UK32)", "test": "Inhibition of recombinant full length human Rsk4 assessed as residual activity at 10 uM using LRRASLG as substrate incubated for 40 mins in presence of [gamma33P]ATP by scintillation counting based radiometry assay relative to control"}, "[15]": {"target": "Mitogen-activated protein kinase 13 (Homo sapiens) (UniProt O15264)", "test": "Inhibition of recombinant human full length SAPK4 assessed as residual activity at 10 uM using myelin basic protein as substrate incubated for 40 mins in presence of [gamma33P]ATP by scintillation counting based radiometry assay relative to control"}, "[16]": {"tested_on": "Serine/threonine-protein kinase Sgk2 (Homo sapiens), Q9HBY8 [S416D]", "sequence (Q9HBY8 1-367 with tags or gaps S416D)": "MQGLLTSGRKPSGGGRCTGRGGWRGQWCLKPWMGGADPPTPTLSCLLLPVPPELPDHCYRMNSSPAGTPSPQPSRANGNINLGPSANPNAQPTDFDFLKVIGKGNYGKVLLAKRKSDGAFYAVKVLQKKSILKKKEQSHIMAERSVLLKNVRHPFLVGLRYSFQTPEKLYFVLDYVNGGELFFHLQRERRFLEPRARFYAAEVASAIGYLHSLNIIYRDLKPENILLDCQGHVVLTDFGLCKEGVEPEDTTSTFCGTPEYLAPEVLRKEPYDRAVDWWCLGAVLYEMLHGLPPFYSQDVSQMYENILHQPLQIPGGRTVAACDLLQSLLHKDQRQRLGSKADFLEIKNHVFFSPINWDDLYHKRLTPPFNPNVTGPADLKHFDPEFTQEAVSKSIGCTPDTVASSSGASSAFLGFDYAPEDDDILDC", "test": "Inhibition of recombinant human SGK2 S416D mutant (54 to end residues) assessed as residual activity at 10 uM using GRPRTSSFAEGKK as substrate incubated for 40 mins in presence of [gamma33P]ATP by scintillation counting based radiometry assay relative to control"}, "[17]": {"target": "Wee1-like protein kinase 2 (Homo sapiens) (UniProt P0C1S8)", "sequence (P0C1S8 whole entry, looked up)": "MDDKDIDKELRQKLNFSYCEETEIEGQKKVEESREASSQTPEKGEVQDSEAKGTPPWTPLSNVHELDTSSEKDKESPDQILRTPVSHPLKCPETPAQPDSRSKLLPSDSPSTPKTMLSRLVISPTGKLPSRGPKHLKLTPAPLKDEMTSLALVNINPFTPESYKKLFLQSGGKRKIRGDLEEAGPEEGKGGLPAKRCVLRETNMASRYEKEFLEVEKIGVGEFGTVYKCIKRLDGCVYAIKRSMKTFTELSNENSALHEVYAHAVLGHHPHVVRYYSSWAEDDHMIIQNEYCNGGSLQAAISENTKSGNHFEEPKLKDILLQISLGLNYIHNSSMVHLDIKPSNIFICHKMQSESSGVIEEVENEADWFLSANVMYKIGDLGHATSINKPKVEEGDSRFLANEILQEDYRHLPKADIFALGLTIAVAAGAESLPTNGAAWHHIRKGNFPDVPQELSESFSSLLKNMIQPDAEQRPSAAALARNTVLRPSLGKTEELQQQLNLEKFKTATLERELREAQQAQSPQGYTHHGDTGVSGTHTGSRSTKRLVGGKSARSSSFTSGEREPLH", "test": "Inhibition of recombinant full length human WEE1b assessed as residual activity at 10 uM using LSNLYHQGKFLQTFCGSPLYRRR as substrate incubated for 40 mins in presence of [gamma33P]ATP by scintillation counting based radiometry assay relative to control"}, "[18]": {"species": "Mus musculus", "test": "Inhibition of recombinant full length mouse PI3K p110/p65 assessed as residual activity at 10 uM using phosphatidylinositol-4, 5-bisphosphate as substrate incubated for 40 mins in presence of [gamma33P]ATP by scintillation counting based radiometry assay relative to control"}, "[19]": {"species": "Mus musculus", "test": "Inhibition of recombinant full length mouse PI3K p110/p85 E545K mutant assessed as residual activity at 10 uM using phosphatidylinositol-4, 5-bisphosphate as substrate incubated for 40 mins in presence of [gamma33P]ATP by scintillation counting based radiometry assay relative to control"}, "[20]": {"target": "Phosphatidylinositol 4-phosphate 3-kinase C2 domain-containing subunit alpha (Homo sapiens) (UniProt O00443)", "test": "Inhibition of recombinant human PI3KC2alpha (299 to end residues) assessed as residual activity at 10 uM using phosphatidylinositol as substrate incubated for 40 mins in presence of [gamma33P]ATP by scintillation counting based radiometry assay relative to control"}, "[21]": {"target": "Casein kinase II subunit alpha' (Homo sapiens) (UniProt P19784)", "test": "Inhibition of recombinant full length human CK2alpha2 assessed as residual activity at 10 uM using RRRDDDSDDD as substrate incubated 40 mins in presence of [gamma-33ATP] by scintillation counting based radiometry assay relative to control"}}, "note": "Active and inactive are the calls of the source. The rule behind the calls is not given here."}
{"smiles": "C[C@@H](c1ccccc1)n1nnc2cnc3ccc(-c4cnc5[nH]ccc5c4)cc3c21", "values": [{"measurement": "Activity", "setting": "[1]", "value": "Active"}, {"measurement": "Activity", "setting": "[2]", "value": 95, "unit": "%"}, {"measurement": "Activity", "setting": "[3]", "value": 64, "unit": "%"}, {"measurement": "Activity", "setting": "[4]", "value": 89, "unit": "%"}, {"measurement": "Activity", "setting": "[5]", "value": 34, "unit": "%"}, {"measurement": "Activity", "setting": "[6]", "value": 91, "unit": "%"}, {"measurement": "Activity", "setting": "[7]", "value": 54, "unit": "%"}, {"measurement": "Activity", "setting": "[8]", "value": 76, "unit": "%"}, {"measurement": "Activity", "setting": "[9]", "value": 91, "unit": "%"}, {"measurement": "Activity", "setting": "[10]", "value": 109, "unit": "%"}, {"measurement": "Activity", "setting": "[11]", "value": 67, "unit": "%"}, {"measurement": "Activity", "setting": "[12]", "value": -1, "unit": "%"}, {"measurement": "Activity", "setting": "[13]", "value": 83, "unit": "%"}, {"measurement": "Activity", "setting": "[14]", "value": 62, "unit": "%"}, {"measurement": "Activity", "setting": "[15]", "value": 97, "unit": "%"}, {"measurement": "Activity", "setting": "[16]", "value": 36, "unit": "%"}, {"measurement": "Activity", "setting": "[17]", "value": 90, "unit": "%"}, {"measurement": "Activity", "setting": "[18]", "value": 14, "unit": "%"}, {"measurement": "Activity", "setting": "[19]", "value": 1, "unit": "%"}, {"measurement": "Activity", "setting": "[20]", "value": "-60 to 66", "unit": "%"}, {"measurement": "Activity", "setting": "[21]", "value": 83, "unit": "%"}]}
